Experimental findings from ChEMBL document CHEMBL4052826, “Design and Synthesis of Novel Reactive Oxygen Species Inducers for the Treatment of Pancreatic Ductal Adenocarcinoma” (J Med Chem, 2018) are described below.

The source made the active and inactive calls. No cut-off for these calls is given here.

Data set [1] can be described thus: Cytotoxicity against HPDEC assessed as decrease in cell proliferation after 72 hrs by MTT assay. In kind it is cell-based. To be noted: Homo sapiens. The method in brief:
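MTT assay. Cells (3000–8000/well) attached overnight in RPMI1640 with 10% FBS; the GR line was kept with 200 nM gemcitabine. Serial dilutions (30 nM–10 μM for most lines) were applied for 72 h. MTT was added at a final 300 μg/mL for 3 h at 37°C, formazan was dissolved in DMSO and A570 read. Inhibition = (1 − OD treated/OD control) × 100. IC50 given as mean ± SD, three independent experiments.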
(Formazan colour is commonly taken as a measure of viable cells.)

Data set [2] has as its system MIA PaCa-2. Nature of the data set: Cytotoxicity against human MIAPaCa2 cells assessed as decrease in cell proliferation after 72 hrs in presence of NAC by MTT assay. In kind it is functional, cell-based. The method in brief: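 MIA PaCa-2 cells were treated for 72 h with compound in the presence of 5 mM NAC. Viability was read by MTT (final 300 μg/mL, 3 h, A570). Mean ± SD of three independent experiments.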

For data set [3], the system named is MIA PaCa-2. Nature of the data set: Induction of reactive oxygen species generation in human MIAPaCa2 cells assessed as upregulation of HMOX1 gene expression after 4 hrs by Bru-seq analysis. It is filed as functional, cell-based.
The test system of data set [4] is MIA PaCa-2. Nature of the data set: Induction of unfolded protein response in human MIAPaCa2 cells assessed as upregulation of CHOP expression at 2 uM by Western blot analysis. It is filed as functional, cell-based. To be noted: TDE = time-dependent effect. In outline: (§1)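 Immunoblotting. Cells (4×10^5) in 60 mm dishes were treated, lysed 30 min at 4°C and quantified by BCA. 40 μg protein was run on SDS-PAGE and transferred to PVDF. Primary antibodies (1:1000) incubated overnight at 4°C, then Dylight 800 secondary, with fluorescent scanning. Bands were normalized to GAPDH or actin loading controls. Mean ± SD, three independent experiments, Student's t-test.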
In general terms: A western blot detects proteins with antibodies after separation by electrophoresis.

In data set [5] the test system is MIA PaCa-2. Kind of data set: Induction of unfolded protein response in human MIAPaCa2 cells assessed as upregulation of GRP78 expression at 2 uM by Western blot analysis. It is filed as functional, cell-based. To be noted: TDE = time-dependent effect. The method in brief: as §1
Data set [6] relates to BXPC-3. Kind of data set: Induction of unfolded protein response in human BxPC3 cells assessed as upregulation of CHOP expression at 2 uM by Western blot analysis. It is filed as functional, cell-based. To be noted: TDE = time-dependent effect. In outline:
as §1

In data set [7] the test system is BXPC-3. Kind of data set: Induction of reactive oxygen species generation in human BxPC3 cells assessed as upregulation of HO-1 expression at 2 uM after 4 to 24 hrs by Western blot analysis. It is filed as functional, cell-based. The method in brief:
as §1

Data set [8] has as its system BXPC-3. Nature of the data set: Induction of reactive oxygen species generation in human BxPC3 cells assessed as upregulation of NQO1 expression at 2 uM after 4 to 24 hrs by Western blot analysis. It is filed as functional, cell-based. In outline:
as §1

Data set [9] concerns MIA PaCa-2. Kind of data set: Downregulation of Sp1 gene expression in human MIAPaCa2 cells at IC50 to 5 times IC50 after 4 hrs by Bru-seq analysis. In kind it is functional, cell-based.
Data set [10] relates to MIA PaCa-2. Kind of data set: Downregulation of Sp4 gene expression in human MIAPaCa2 cells at IC50 to 5 times IC50 after 4 hrs by Bru-seq analysis. In kind it is functional, cell-based.
Data set [11] relates to MIA PaCa-2. Kind of data set: Downregulation of COX-3 expression in human MIAPaCa2 cells at 2 uM after 4 to 24 hrs by Western blot method. It is filed as functional, cell-based. The method in brief:
as §1

For data set [12], the system named is MIA PaCa-2. Nature of the data set: Antitumor activity against human MIAPaCa2 cells xenografted in NOD/SCID mouse assessed as tumor volume at 5 mg/kg, ip administered 5 times a week until day 44 (reference value: 1291 +/- 168 mm'3). It is filed as functional.
The test system of data set [13] is Mus musculus. Kind of data set: Toxicity in NOD/SCID mouse xenografted with human MIAPaCa2 cells assessed as lethargy at 5 mg/kg, ip administered 5 times a week until day 44. In kind it is organism-based. To be noted: in vivo. The method in brief:
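Subcutaneous flank MIA PaCa-2 xenografts (2.0×10^6 cells) in 6-week NOD/SCID mice, randomized at 65 mm3 (n=5/group: vehicle or drug). Dosed ip in 5% DMSO/60% propylene glycol/35% saline, five days on/two off, to day 44. Body weight tracked and mice watched for weakness, weight loss or lethargy; mean ± SEM.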

In data set [14] the test system is Mus musculus. Kind of data set: Toxicity in NOD/SCID mouse xenografted with human MIAPaCa2 cells assessed as microscopic changes in heart at 5 mg/kg, ip administered 5 times a week until day 44 by hematoxylin and eosin staining-based inverted microscopic method. It is filed as organism-based. To be noted: in vivo. In outline: (§2)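 Necropsy after the 44-day ip course in MIA PaCa-2 xenograft-bearing NOD/SCID mice: heart, kidney, liver, lung, spleen and pancreas fixed in 10% neutral buffered formalin, paraffin-embedded, sectioned and stained with hematoxylin and eosin. Sections examined by inverted microscope at 20X, compared with vehicle-treated animals.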
Background: A xenograft is tissue or cells of one species grown in another, often human tumour cells in immunodeficient mice.

Data set [15] concerns Mus musculus. Kind of data set: Toxicity in NOD/SCID mouse xenografted with human MIAPaCa2 cells assessed as microscopic changes in pancreas at 5 mg/kg, ip administered 5 times a week until day 44 by hematoxylin and eosin staining-based inverted microscopic method. It is filed as organism-based. The following applies: in vivo. The method in brief: as §2
For data set [16], the system named is Mus musculus. Nature of the data set: Induction of reactive oxygen species generation in tumor of NOD/SCID mouse xenografted with MIAPaCa2 cells assessed as upregulation of HO-1 expression at 5 mg/kg, ip administered 5 times a week until day 44 by Western blot method. It is filed as functional, organism-based.

`O=C1C(Nc2ccc(-c3ccccc3)cc2)=CC(=O)c2ncncc21`: in data set [1], the IC50 is 2.7 µM. The outcome with MIA PaCa-2 [2], with BXPC-3 [8], in the data set on MIA PaCa-2 [9] and with MIA PaCa-2 [10] was inactive. The Activity result is “Dose-dependent effect” in the data set on MIA PaCa-2 [3]; “Tde” with MIA PaCa-2 [4]; “Tde” in the data set on MIA PaCa-2 [5]; “Tde” with BXPC-3 [6]; 308 mm3 in the data set on MIA PaCa-2 [12]; “Non-Toxic” in the data set on Mus musculus [13]. Further, the Activity entry in the data set on Mus musculus [14] and in the data set on Mus musculus [15] was “Non-Toxic” each time. The outcome in the data set on BXPC-3 [7], in the data set on MIA PaCa-2 [11] and with Mus musculus [16] was Active.

The IC50 is the concentration that gives 50% inhibition.
